# According to ChEMBL document CHEMBL1121690, “Inhibition of cholesterol side-chain cleavage. 3. 22-azacholesterol analogues bearing aryl-substituted side chains” (J Med Chem, 1981):
# Tests used:
# Conditions in all cases: cattle
# [1] = target: T1, cholesterol side-chain cleavage cytochrome P450 (mitochondrial) (Bos taurus, UniProt P00189); assay: Percent inhibition of cholesterol side-chain cleavage cytochrome P450 at 0.1 uM in bovine adrenocortical mitochondrial acetone powder preparations
# T1 sequence (P00189 whole entry): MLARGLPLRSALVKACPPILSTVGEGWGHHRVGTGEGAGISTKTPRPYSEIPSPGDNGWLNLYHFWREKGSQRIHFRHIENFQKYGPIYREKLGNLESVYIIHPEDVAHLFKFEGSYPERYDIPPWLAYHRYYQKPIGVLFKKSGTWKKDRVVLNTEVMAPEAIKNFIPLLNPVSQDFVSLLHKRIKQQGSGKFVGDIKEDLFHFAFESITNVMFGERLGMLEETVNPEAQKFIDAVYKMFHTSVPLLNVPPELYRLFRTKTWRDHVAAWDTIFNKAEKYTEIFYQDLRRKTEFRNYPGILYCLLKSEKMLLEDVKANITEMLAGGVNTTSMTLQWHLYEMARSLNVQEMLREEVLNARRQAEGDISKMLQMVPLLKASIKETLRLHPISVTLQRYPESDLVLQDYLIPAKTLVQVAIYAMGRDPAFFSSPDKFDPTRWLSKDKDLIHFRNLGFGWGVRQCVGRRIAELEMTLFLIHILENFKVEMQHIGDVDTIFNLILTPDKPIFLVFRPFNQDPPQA
# Outline: (§1)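 Inhibitors were dissolved in DMF and added to the incubation mixture before the substrate, at final concentrations of 100 µM or less. Activity was taken from the change in isotope ratios between zero time and 2 h, read by liquid scintillation counting after the isocaproic acid was driven off by heating under vacuum.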
# [2] = target: T1, cholesterol side-chain cleavage cytochrome P450 (mitochondrial); assay: Percent inhibition of cholesterol side-chain cleavage cytochrome P450 at 1 uM in bovine adrenocortical mitochondrial acetone powder preparations; outline: as §1
# [3] = target: T1, cholesterol side-chain cleavage cytochrome P450 (mitochondrial); assay: Percent inhibition of cholesterol side-chain cleavage cytochrome P450 at 100 uM in bovine adrenocortical mitochondrial acetone powder preparations; outline: as §1
# [4] = target: T1, cholesterol side-chain cleavage cytochrome P450 (mitochondrial); assay: Percent inhibition of cholesterol side-chain cleavage cytochrome P450 at 10 uM in bovine adrenocortical mitochondrial acetone powder preparations; outline: as §1
Structure (SMILES),inhibition at 0.1 µM [1],inhibition at 1 µM [2],inhibition at 100 µM [3],inhibition at 10 µM [4]
CC(NC(=O)CCc1ccccc1)C1CCC2C3CC=C4CC(O)CCC4(C)C3CCC12C (centres undefined),19%,–,–,–
CC(NC(=O)Cc1ccc([N+](=O)[O-])cc1)C1CCC2C3CC=C4CC(O)CCC4(C)C3CCC12C (centres undefined),–,22%,39%,49%
CC(C(=O)NCc1ccccc1)C1CCC2C3CC=C4CC(O)CCC4(C)C3CCC12C (centres undefined),–,–,45%,31%
CC(NC(=O)Cc1ccccc1)C1CCC2C3CC=C4CC(O)CCC4(C)C3CCC12C (centres undefined),28%,–,–,44%
COc1ccc(CCNC(C)C2CCC3C4CC=C5CC(O)CCC5(C)C4CCC23C)cc1 (centres undefined),-6%,–,–,40%
CC(NCCc1ccc(Cl)cc1)C1CCC2C3CC=C4CC(O)CCC4(C)C3CCC12C (centres undefined),–,22%,–,–
CC(NC(=O)c1ccccc1)C1CCC2C3CC=C4CC(O)CCC4(C)C3CCC12C (centres undefined),9%,53%,84%,84%
COc1ccc(CC(=O)NC(C)C2CCC3C4CC=C5CC(O)CCC5(C)C4CCC23C)cc1 (centres undefined),38%,–,–,–
CC(NC(=O)Cc1ccc(Cl)cc1)C1CCC2C3CC=C4CC(O)CCC4(C)C3CCC12C (centres undefined),25%,–,–,–
CC(NC(=O)Cc1cccc(I)c1)C1CCC2C3CC=C4CC(O)CCC4(C)C3CCC12C (centres undefined),–,18%,–,73%
